According to ChEMBL document CHEMBL1150154, “Isolation of labradorins 1 and 2 from Pseudomonas syringae pv. coronafaciens” (2002):
≈ marks a conversion by molar mass, not a printed value. Calls of active or inactive are those of the source. No cut-off for these calls is given here.

Assays:
[1] = test system: Stenotrophomonas maltophilia; assay: Antimicrobial activity against Stenotrophomonas maltophilia up to 64 ug/mL by broth microdilution susceptibility assay; assay type: functional, organism-based
MCF7 = assay: Growth inhibition of human MCF7 cells; assay type: functional
How it was run: (§1)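 Human cancer cell line panel: pancreas (BXPC-3), breast (MCF-7), CNS (SF-268), non-small-cell lung (NCI-H460), colon (KM20L2) and prostate (DU-145). Growth inhibition is reported as GI50 in µg/mL.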

SF-268 = assay: Growth inhibition of human SF268 cells; assay type: functional; how it was run: as §1
DU-145 = assay: Growth inhibition of human DU145 cells; assay type: functional; how it was run: as §1
Staphylococcus aureus = assay: Antimicrobial activity against Staphylococcus aureus up to 64 ug/mL by broth microdilution susceptibility assay; assay type: functional, organism-based
Escherichia coli = assay: Antimicrobial activity against Escherichia coli up to 64 ug/mL by broth microdilution susceptibility assay; assay type: functional, organism-based
Streptococcus pneumoniae = assay: Antimicrobial activity against Streptococcus pneumoniae up to 64 ug/mL by broth microdilution susceptibility assay; assay type: functional, organism-based
KM-20L2 = assay: Growth inhibition of human KM20L2 cells; assay type: functional; how it was run: as §1
Enterobacter cloacae = assay: Antimicrobial activity against Enterobacter cloacae up to 64 ug/mL by broth microdilution susceptibility assay; assay type: functional, organism-based
NCI-H460 = assay: Growth inhibition of human NCI-H460 cells; assay type: functional; how it was run: as §1
Enterococcus faecalis = assay: Antimicrobial activity against Enterococcus faecalis up to 64 ug/mL by broth microdilution susceptibility assay; assay type: functional, organism-based
BXPC-3 = assay: Growth inhibition of human BxPC3 cells; assay type: functional; how it was run: as §1
Candida albicans = assay: Antimicrobial activity against Candida albicans up to 64 ug/mL by broth microdilution susceptibility assay; assay type: functional, organism-based
Neisseria gonorrhoeae = assay: Antimicrobial activity against Neisseria gonorrhoeae up to 64 ug/mL by broth microdilution susceptibility assay; assay type: functional, organism-based
Micrococcus luteus = assay: Antimicrobial activity against Micrococcus luteus up to 64 ug/mL by broth microdilution susceptibility assay; assay type: functional, organism-based
Cryptococcus neoformans = assay: Antimicrobial activity against Cryptococcus neoformans up to 64 ug/mL by broth microdilution susceptibility assay; assay type: functional, organism-based

Row | GI50 (MCF7) | GI50 (DU-145) | GI50 (NCI-H460) | GI50 (BXPC-3) | Structure (SMILES) | Activity [1] | GI50 (SF-268) | Activity (Staphylococcus aureus) | Activity (Escherichia coli) | Activity (Streptococcus pneumoniae) | GI50 (KM-20L2) | Activity (Enterobacter cloacae) | Activity (Enterococcus faecalis) | Activity (Candida albicans) | Activity (Neisseria gonorrhoeae) | Activity (Micrococcus luteus) | Activity (Cryptococcus neoformans)
1 | 27.4 mg/L (≈ 108 µM) | 11.4 mg/L (≈ 44.8 µM) | 9.6 mg/L (≈ 37.7 µM) | 9.6 mg/L (≈ 37.7 µM) | CCCCCc1ncc(-c2c[nH]c3ccccc23)o1 [LABRADORIN 2] | inactive | 58.8 mg/L (≈ 231 µM) | inactive | inactive | inactive | 9.7 mg/L (≈ 38.1 µM) | inactive | inactive | inactive | inactive | inactive | inactive
2 | 3.9 mg/L (≈ 16.2 µM) | 4 mg/L (≈ 16.6 µM) | 9.8 mg/L (≈ 40.8 µM) | 6.2 mg/L (≈ 25.8 µM) | CC(C)Cc1ncc(-c2c[nH]c3ccccc23)o1 [LABRADORIN 1] | inactive | 5.1 mg/L (≈ 21.2 µM) | inactive | inactive | inactive | 3.5 mg/L (≈ 14.6 µM) | inactive | inactive | inactive | inactive | inactive | inactive
